Screening results as filed in PubChem BioAssay.
Runt-CBFb FRET = inhibitors of RUNX1 Runt–CBFb binding, primary screen, biochemical, FRET, Cerulean-Runt, Venus-CBFb, uHTS; Runt-related transcription factor 1 (Homo sapiens) + Core-binding factor subunit beta …; Cerulean-Runt/Venus-CBFb FRET ratio 530/480, 1 h; inhibition, % at 20 µM; actives 0.46% (n = 220,000); AID 1496, 2009;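 active means inhibition over about 50% at 20 µM in the single-dose screen, limit read from the data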;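 further: 0% = DMSO wells and 100% = excess unlabeled CBFb competitor control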
Target sequence (Q01196 whole entry, looked up): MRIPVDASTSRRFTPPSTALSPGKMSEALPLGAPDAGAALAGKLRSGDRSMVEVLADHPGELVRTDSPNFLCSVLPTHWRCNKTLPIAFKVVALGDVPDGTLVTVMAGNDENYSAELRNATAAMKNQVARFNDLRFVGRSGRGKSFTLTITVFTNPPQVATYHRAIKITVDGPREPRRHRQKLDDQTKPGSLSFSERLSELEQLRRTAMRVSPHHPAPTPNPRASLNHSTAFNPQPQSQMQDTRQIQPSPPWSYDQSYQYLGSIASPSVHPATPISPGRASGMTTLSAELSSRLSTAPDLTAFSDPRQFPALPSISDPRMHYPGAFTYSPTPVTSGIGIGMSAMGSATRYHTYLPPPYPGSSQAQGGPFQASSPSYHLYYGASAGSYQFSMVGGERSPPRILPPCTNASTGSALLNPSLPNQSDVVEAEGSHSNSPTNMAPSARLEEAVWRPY
Target sequence (Q13951 whole entry, looked up): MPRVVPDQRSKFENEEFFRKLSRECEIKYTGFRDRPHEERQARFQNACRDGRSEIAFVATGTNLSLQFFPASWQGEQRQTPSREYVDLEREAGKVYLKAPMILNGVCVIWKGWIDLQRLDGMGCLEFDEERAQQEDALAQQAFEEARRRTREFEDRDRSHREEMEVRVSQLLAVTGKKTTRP
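Reagent – Venus-CBFb binding partner, 100 nM · Assay system – Cerulean-tagged RUNX1 Runt domain (FRET donor) fusion protein · Input – 100 nM per protein · Incubation – two 1 h room-temperature incubations shielded from light · Measured by – FRET fluorescence · Medium – Tris buffer pH 7.5 with salts and BSA · Benchmarks – unlabeled CBFb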
Tb hexokinase = Trypanosoma brucei hexokinase 1 inhibitors, primary screen, biochemical, G6PDH-coupled NADH absorbance, MLSCN library; AID 1430, 2008; inhibition, % at 10 µM; hexokinase 1 [Trypanosoma brucei]; actives 0.11% (n = 220,000); recombinant TbHK1, G6PDH-coupled NADH A340;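 active means inhibition of 50% or more in the single-dose primary screen; inactive means inhibition below 50%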
p97 ATPase inh = inhibitors of human p97 ATPase, primary screen, biochemical; recombinant p97 ATPase, Kinase-Glo ATP luminescence, 3 h; inhibition, % at 8 µM; actives 0.42% (n = 220,000); in the data active means inhibition above about 15%;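 further: 0% = DMSO vehicle and 100% = wells lacking enzyme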
RanGTP-Imp inh = inhibitors of RanGTP-importin-beta interaction, primary screen, biochemical, FRET, CFP-Ran, YFP-importin-beta, homogeneous. Ran GTPase (GTP-bound) - importin-beta complex. cell-free CFP-Ran/YFP-importin-beta FRET ratio. inhibition, % (no concentration beside the values). actives 1.1% (n = 300,000). AID 2216, 2009;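 active means more than half of the replicate wells show a fall in the fluorescence ratio signal beyond about 16%, limit read from the data, passing the limit was not always enough; inconclusive means exactly half of the replicate wells pass the set limit; inactive means fewer than half of replicates pass the limit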;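 further: 0% = DMSO wells and 100% = Ran loaded with GDP instead of GTP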
Hck Nef HTS = inhibitors of Nef-activated human Hck kinase, primary screen, biochemical, Z-Lyte FRET, 384-well, Hck-YEEI | inhibition, % at 20 µM | Tyrosine-protein kinase HCK (Homo sapiens), P08631 | Recombinant Hck-YEEI plus Nef, Z-Lyte FRET kinase assay | actives 0.68% (n = 220,000);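 active means Hck-Nef kinase inhibition above about 50%, limit read from the data; inactive means inhibition below that limit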;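 further: 0% = DMSO with Hck plus Nef and 100% = Hck alone without Nef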
Runt-SMMHC FRET = inhibitors of RUNX1 Runt–CBFb-SMMHC binding, primary screen, biochemical, FRET, Cerulean-Runt, Venus-CBFb-SMMHC, uHTS; Cerulean-Runt/Venus-CBFb-SMMHC FRET ratio 530/480, 1 h; inhibition, % at 20 µM; actives 0.74% (n = 220,000);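 active means mean inhibition across duplicate retests at 20 µM reaching about 50%, limit read from the data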;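 further: 0% = DMSO wells and 100% = wells with excess untagged CBFb-SMMHC; inhibitors lower the FRET ratio by blocking Runt binding to CBFb-SMMHC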
Starred values were filed as active, the others as inactive; ? = inconclusive; . = no result given. Only some compounds are listed: those with a hit (about 2.1% of all), similar ones and a draw of the others.

SMILES | Runt-CBFb FRET | Tb hexokinase | p97 ATPase inh | RanGTP-Imp inh | Hck Nef HTS | Runt-SMMHC FRET
CCN(C(=O)Cc1cccs1)c1nnc(-c2cccnc2)s1 | 2.0 | 0.5 | 2.3 | . | 2.9 | -4.3
COCCCn1c(=O)/c(=C\c2ccc(OC(F)F)c(OC)c2)s/c1=C(/C#N)C(N)=O | -89.1 | -13.6 | 3.7 | -173.3 | 8.3 | 81.1*
O=S(=O)(c1ccccc1)N1N=C(c2cccs2)CC1c1ccc(Br)cc1 (stereo unspecified) | 1.2 | -0.6 | 1.7 | -4.5 | 0.9 | 2.7
CCn1c(SCC(=O)NC(C)(C)C)nnc1-c1ccccn1 | 16.8 | -8.4 | 0.9 | 3.0 | 2.4 | 2.0
CCN(Cc1ccccc1)C(=O)C(=O)c1cn(CC(=O)N2CCCC2)c2ccccc12 | . | . | . | -1.0 | . | .
CCn1c(SCC(=O)NCCc2ccccc2)nc2sc3c(c2c1=O)CCN(C)C3 | 6.0 | -36.6 | 2.9 | 5.7 | 9.7 | 10.1
CCOC(=O)C(C)Sc1nc2c(c(-c3cccs3)c1C#N)CCC2 (stereo unspecified) | 1.9 | 24.7 | -2.6 | 109.0* | 6.5 | 32.8
COc1ccc(NC(=O)c2cc(CC(C)C)nc3ccccc23)cc1 | . | . | . | -1.1 | . | .
N#Cc1c(N)nc2c3c(sc(=N)c2c1N)NC(=O)CC3c1ccccc1 (stereo unspecified) | 23.2 | 0.8 | 6.0 | 118.7* | 9.6 | 39.5
CCN(c1ccccc1)S(=O)(=O)c1cc(C(=O)Oc2ccc3c(C)cc(=O)oc3c2)ccc1C | 13.4 | 26.0 | -3.6 | -3.6 | 55.7* | 25.1
CCOc1ccccc1Oc1c(C)oc2c(CN3CCN(C)CC3)c(O)ccc2c1=O | -1.2 | -23.1 | -0.1 | . | 1.7 | 1.6
COc1ccc(C(=O)NNC2=CC(=O)CC(C)(C)C2)cc1 | 3.2 | 15.8 | -6.2 | 33.2* | -0.9 | 1.6
CC(C)N1CCC2(CC1)C(C#N)=C(N)NC(S)=C2C#N | 28.8 | -9.4 | 6.7 | -5.3 | 1.8 | 64.5*
COCCCNC(=O)C(C#N)c1nc2ccccc2nc1N1CCCC1 (stereo unspecified) | . | -9.2 | 4.6 | 54.3* | 2.3 | .
Cc1cc(NCCN2CCOCC2)n2nc(C)c(-c3ccccc3)c2n1 | -0.2 | -16.0 | -8.6 | -0.3 | 2.8 | 3.3
CCn1c2ccccc2c2nc3cc(OC)c(OC)cc3nc21 | 1.6 | -5.8 | -0.6 | 88.8* | 16.5 | 4.5
N#CC(C#N)=Cc1c[nH]c(=O)c(C#N)c1Nc1ccccc1 | . | . | . | 67.3* | . | .
COCCCn1c(=O)/c(=C\c2ccccc2OC(F)F)s/c1=C(/C#N)C(N)=O | -19.0 | 2.3 | 3.6 | 5.7 | 24.0 | -7.9
COc1cc(/C=C2\SC(N)=NC2=O)ccc1OCC(=O)Nc1ccc(C)cc1 | -7.6 | 2.1 | 4.0 | -4.0 | 92.6* | -29.9
N#Cc1c2ccc(OCC(N)=O)cc2n2ccccc12 | 19.9 | -7.3 | 2.3 | 55.0* | -59.6 | 86.0*
O=C(COC(=O)Cn1cnc2ccccc21)NCCc1ccc(Cl)cc1 | -0.3 | -0.9 | -4.5 | -2.1 | -17.9 | -0.6
CCOc1ccc(C(=O)OCC(=O)NC2CCCC2)cc1OCC | . | . | . | -4.7 | . | .
Cc1c(CC(=O)N2CCN(C(=O)C3COc4ccccc4O3)CC2)c(=O)oc2cc(O)ccc12 (stereo unspecified) | . | . | . | 9.8 | . | .
CCOc1cc(C2C(C#N)=C(N)SC(N)=C2C#N)ccc1OCCN1CCOCC1 | 23.6 | -19.5 | 6.8 | ? | 1.1 | 15.3
COCCN(Cc1cn[nH]c1-c1ccc2cc(OC)ccc2c1)C(C)C | . | . | . | 1.0 | . | .
SMILES | Runt-CBFb FRET | Tb hexokinase | p97 ATPase inh | RanGTP-Imp inh | Hck Nef HTS | Runt-SMMHC FRET
CCOC(=O)C1CCN(C(=O)Nc2ccc3c(c2)nc(C)n3C)CC1 | 3.6 | -2.2 | -0.6 | 0.0 | 5.9 | 0.7
Cc1ccc(-n2nnc3c(SCC(=O)NCc4ccco4)ncnc32)cc1 | 0.0 | -0.9 | -5.3 | -1.6 | -0.8 | -4.3
CCCn1cnc2cc(NCc3ccccc3O)ccc21 | . | . | . | -1.5 | . | .
CCCN1C=CC(=CC=C(C#N)C#N)C=C1 | -13.6 | -5.3 | -7.5 | 34.2* | -3.3 | -30.5
Nc1nc2nccc(-c3cccnc3)n2n1 | 1.6 | -10.8 | 3.1 | 2.7 | 22.1 | 0.4
CC(C)CN(CCCNC(=O)CN1N=C(c2ccc(Cl)cc2)CCC1=O)CC(C)C | . | . | . | -1.8 | . | .
O=C(Nc1ccc2nc(-c3ccccn3)c(-c3ccccn3)nc2c1)N1CCOCC1 | 24.7 | -14.0 | 2.2 | 19.8* | 9.0 | 33.6
CCOC(=O)C1CCN(C(=O)c2cc3c(=O)n4ccccc4nc3n2C)CC1 | 22.4 | -15.3 | -1.4 | ? | 13.3 | 51.2*
CCCOc1ccc2c(CC)cc(=O)oc2c1C | -8.8 | -10.3 | 3.8 | 1.0 | 1.3 | -2.4
COc1ccc(C2c3ccc(O)cc3Oc3ncn4nc(-c5ccco5)nc4c32)cc1OC (stereo unspecified) | 18.5 | -7.5 | -4.2 | 11.5 | 5.7 | 6.1
COc1ccc(-c2cc(C(F)(F)F)n3nc(C(=O)Nc4c(C)n(C)n(-c5ccccc5)c4=O)cc3n2)cc1 | . | -17.6 | 16.7* | . | 15.2 | .
COc1ccccc1NC(=S)NNC(=O)c1ccccc1Br | 2.7 | 38.5 | 3.4 | 1.0 | 1.8 | -1.2
CCC(C)[C@H](NC(=O)N1CCCCC1)C(=O)OC (stereo partly specified) | 1.4 | -9.4 | 9.8 | 23.1* | 7.6 | -5.2
COC(=O)C1C(O)CCC2CN3CCc4c([nH]c5ccccc45)C3CC21 (stereo unspecified) | 8.2 | -11.4 | . | 64.5* | 11.6 | 70.8*
COc1ccc(OC)c(NC(=O)c2cc3oc4ccccc4c3cc2O)c1 | 46.3 | -0.3 | 6.1 | 3.7 | 6.2 | 96.5*
O=C(CSc1ncnc2ccccc12)NCc1ccco1 | -1.1 | -4.8 | 2.9 | -1.1 | 0.5 | 3.8
Cc1cc(NC(=O)CCl)n(-c2nc3ccccc3s2)n1 | -4.8 | -4.7 | 9.7 | -0.3 | 58.6* | -0.1
O=C(CCCC1=NS(=O)(=O)c2ccccc2N1)NCCc1ccc(Cl)cc1 | . | . | . | 3.7 | . | .
COc1ccc2c(c1)c(=O)oc1cc(OCC(=O)N3CCc4ccccc4C3)ccc12 | 0.5 | -0.2 | -4.9 | -2.1 | -0.6 | -6.9
